Bioassay records: PubChem BioAssay, several laboratories
This is a sample that favours compounds with a hit; in the whole collection about 2.1% have one here.
KLF5 inh: suppresses KLF5 promoter-driven expression | DLD-1 KLF5 promoter-luciferase reporter, luminescence | hit rate 0.23% among 290,000 | inhibition, % at 5 µM;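 active means inhibition above a per-plate limit of that plate's mean compound inhibition plus 3 SD, cut at about 60% in these data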;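 further: 0% = DMSO wells and 100% = LY294002 at 200 µM; higher means less KLF5 promoter-driven luciferase light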
MT stabilize HCS: microtubule stabilization, imaging screen | HeLa tubulin immunostaining HCS, 24 h; share of cells brighter than vehicle mean+2SD | % tubulin-high responders, % at 10 µM | hit rate 0.83% among 200,000;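 active means plate Z-score above 3 for both tubulin-high and condensed-nucleus cell shares, with cell loss under 80%, at 10 µM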;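 further: anti alpha tubulin signal scored within the nucleus-defined area of each cell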
bCat nuc transl: beta-catenin nuclear translocation modulation; HeLa beta-catenin nuclear translocation, immunofluorescence imaging; hit rate 0.3% among 190,000; nuclear translocation activity, % at 5 µM;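 active means nuclear translocation activity above 50% at 5 µM, with a well cell count of 50 or more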;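 further: per-cell ratio of nuclear to cytoplasmic median beta-catenin stain intensity; plate controls were DMSO negative control for no effect and GSK-3 inhibitor IX positive control for full effect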
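test system = HeLa cells, endogenous beta-catenin | dosing = single 5 µM dose plus 0.02–20 µM confirmation series | times = compound treatment 24 h, 37°C, 5% CO2 | technique = beta-catenin immunofluorescence imaging with DAPI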
BaF3 tox: counter-screen for JAK2V617F inhibitors: parental Ba/F3 viability inhibitors; inhibition, % at 5.6 µM; CellTiter-Glo ATP luminescence; hit rate 1.1% among 220,000;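 active means inhibition above a per-campaign cutoff, the mean inhibition of all tested compounds plus 3 SD, cut at about 27% in these data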;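 further: 0% = DMSO wells and 100% = JAK Inhibitor I control wells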
Ba/F3 V617F tox: loss of viability in JAK2V617F-driven Ba/F3 cells | AID 1446 | inhibition, % at 5.6 µM | Ba/F3 EpoR-JAK2V617F viability, ATP luminescence | hit rate 1.1% among 220,000;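 active means inhibition above the campaign mean plus 3 SD over all tested compounds, cut at about 24% in these data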;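 further: cytokine-independent growth of Ba/F3 cells driven by EpoR plus mutant JAK2; 0% = DMSO-treated cells and 100% = JAK inhibitor I control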
IEC-6 tox: counter-screen for KLF5 inhibitors: cytotoxicity in IEC-6 cells; IEC-6 cytotoxicity, luminescence viability; inhibition, % at 5 µM; hit rate 0.78% among 290,000; AID 1825; in the data active means inhibition above about 22%;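 further: 0% = plate median of test compound wells and 100% = cytotoxic reference compound wells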
Starred values were filed as active, the others as inactive; nt = no result shown.

SMILES	KLF5 inh	MT stabilize HCS	bCat nuc transl	BaF3 tox	Ba/F3 V617F tox	IEC-6 tox
COc1cc(C2CC(=O)N(c3ccc(C)cc3)C(=O)C2)cc(OC)c1OC	30	nt	75*	-1	3	7
CCCN1CCC(=NNc2ccc(S(=O)(=O)N3CCOCC3)cc2[N+](=O)[O-])CC1	-24	14*	120*	8	2	-1
CCCCNc1nc2sc3c(c2c(=O)n1-c1cccc(Cl)c1)CCN(C)C3	-19	nt	0	68*	80*	-3
COc1ccc(-n2c(CCC(=O)O)ccc2-c2ccccc2)cc1	-34	2	1	29*	18	-8
O=C(O)c1cccc(S(=O)(=O)N2CCN(Cc3ccc4c(c3)OCO4)CC2)c1	-15	nt	nt	nt	nt	-6
Cc1nc2ccccc2n1/N=C/c1ccc([N+](=O)[O-])s1	8	10*	5	3	0	-1
Oc1ccc(C=Nc2ccc3ncccc3c2)c(O)c1	-8	3	-1	1	-1	-1
Cc1nnsc1SCCNC(=O)Nc1ccc(Cl)cc1	-33	4	3	2	-2	2
COc1ccc(NS(=O)(=O)c2cc(NC(=O)c3ccco3)ccc2N2CCCC2)cc1	-30	15*	2	7	2	19
COc1ccc(C2/C=C\CN(Cc3ccncc3)CC(=O)N2Cc2ccc(F)cc2)cc1 (centres undefined)	nt	nt	-1	nt	nt	nt
N#CC(C#N)=C(Nc1ccc(F)cc1)SCc1cccc(F)c1	34	2	-4	67*	55*	34*
CC[N+](C)(CC)CC(=O)OCC1C(C)C=C(C)CC1C (centres undefined)	2	nt	0	34*	27*	2
Cc1ccc(NC(=O)c2ccc(NC(=O)C3CCCCC3C(=O)O)cc2)cc1 (centres undefined)	-25	nt	nt	nt	nt	6
COc1ccccc1/C=C/C(=O)OCc1nc2ccccc2c(=O)[nH]1	-9	3	1	7	2	1
Cc1ccc2c(c1)C=CC(C#N)N2C(=O)c1ccccc1 (centres undefined)	45	33*	56*	36*	78*	40*
Cc1ccc(NC2(c3nnnn3-c3c(C)cccc3C)CCCCC2)cc1	-14	2	2	11	7	7
CCc1ccc(NC(=S)N(Cc2ccc(Cl)cc2)Cc2ccc(C(=O)O)cc2)cc1	-3	2	0	0	-3	-8
CCN(CC)CC#Cc1ccc(C)cc1	9	nt	0	-2	-3	-9
COC(=O)c1sccc1NC(=S)N1CCN(c2cccc(C)c2C)CC1	-21	15*	-1	6	-1	1
CCCc1cc(C(=O)NC2CCCN(Cc3ccccc3F)C2)no1 (centres undefined)	-6	nt	nt	nt	nt	-5
Cc1ccc(NC(=O)c2ccc(CNS(=O)(=O)c3cccc(C(F)(F)F)c3)cc2)cc1	-21	1	-3	33*	4	5
CCOC(=O)c1oc2ccc(S(=O)(=O)n3nc(-c4ccc(OC)cc4)cc3N)cc2c1C	-20	13*	1	4	-1	0
CCC1CCCCN1CCCNC(=O)c1ccc(N2CCOCC2)c(NS(=O)(=O)c2ccc(OC)cc2)c1 (centres undefined)	-15	3	-2	52*	-8	-2
Cc1ccc(NC(=O)CSc2nc(-c3ccco3)cc(C(F)(F)F)n2)cc1C	-1	49*	28	7	3	8
COc1cc(C(=O)Nc2ccc(S(=O)(=O)N(C)c3ccccc3)cc2)cc(OC)c1OC	-4	2	1	4	3	-1
SMILES	KLF5 inh	MT stabilize HCS	bCat nuc transl	BaF3 tox	Ba/F3 V617F tox	IEC-6 tox
O=C(c1c[nH]c(C(=O)N2CCN(c3ccccc3F)CC2)c1)c1cccc(Cl)c1Cl	-17	23*	0	12	1	-4
CCC1C/C(=C\c2cccnc2)C(=O)/C(=C/c2cccnc2)C1 (centres undefined)	-12	45*	-1	4	6	30*
Fc1cccc(F)c1-n1c(CN2CCOCC2)csc1=S	-3	2	0	6	-2	-1
O=C(Nc1ncc2c(n1)-c1ccccc1CC2)c1ccc(Cl)cc1	-10	1	nt	5	-2	3
O=C1CSC(c2cccc(F)c2)N1c1c(F)cccc1F (centres undefined)	4	nt	nt	nt	nt	3
O=C(C1=C[C@@H](c2csc3ccccc23)C[C@@H](OCc2ccc(CO)cc2)O1)N1CCN(Cc2ccc3c(c2)OCO3)CC1	-10	22*	49	0	2	-1
CSc1cccc(CNC(=O)C2CCC(=O)N(CC3CCCCC3)C2)c1 (centres undefined)	-9	nt	nt	nt	nt	4
Cc1cccc(NS(=O)(=O)c2ccc(NC(=O)CN(c3cc([N+](=O)[O-])ccc3C)S(C)(=O)=O)cc2)c1	0	2	3	12	11	97*
CCOC(=O)N1CCC(NC(=O)c2cc3c(-c4cccc(OC)c4)nn(C)c3s2)CC1	-29	7.7*	0	1	-1	-3
O=C(Cc1ccc(Cl)cc1)Nc1ccc(-c2cc3ccccc3oc2=O)c(Cl)c1	52	8	102*	65*	56*	48*
COc1ccc(-n2c(C)cc(C(=O)Cn3nnc4ccccc4c3=O)c2C)cc1	-19	1	1	-1	-3	-1
Oc1ccc(-c2n[nH]c(C(F)(F)F)c2-c2ccccc2)c(O)c1	3	1	2	78*	56*	3
Cc1cc2nnc(SCc3ccccc3)n2c(N)n1	-42	4	-7	2	-2	-3
Cc1cc(NC(=O)CSc2nnnn2C)n(-c2ccccc2)n1	-17	3	nt	4	-1	-5
CCC(=O)c1ccc(OCC(O)Cn2c(C)nc3ccccc32)cc1 (centres undefined)	-34	4	0	44*	42*	6
CCC(C(=O)c1ccccc1)N(C(=O)c1ccccc1Cl)N1C(=O)C2C3C=CC(C3)C2C1=O (centres undefined)	-16	3	nt	95*	-4	0
COc1ccc(C)cc1NS(=O)(=O)c1ccc(NC(=O)CN(c2cc([N+](=O)[O-])ccc2C)S(C)(=O)=O)cc1	7	3	-2	9	6	7
COc1cc(CN2CCNC(=O)C2CC(=O)N2CCCO2)cc(OC)c1 (centres undefined)	-9	3	2	-2	-4	-6
CSc1ccccc1C(=O)N1CCN(c2cccc(Cl)c2)CC1	6	21*	40	10	3	17
CCN1CCN(CCCN(Cc2ccco2)C(=S)Nc2ccc(C)c(Cl)c2)CC1	-4	5	3	32*	37*	1
CC(=O)c1c(C)oc2ccc(N(C(C)=O)S(=O)(=O)c3cccc4cccnc34)cc12	-11	nt	0	37*	27*	7
CC(C)C[C@H](NC(=O)[C@@H]1Cc2c([nH]c3ccccc23)C2c3ccccc3C(=O)N21)C(=O)N1CCC[C@@H]1C(=O)O (some centres undefined)	-24	nt	nt	nt	nt	1
CCC(c1nnnn1C1CCCC1)N(Cc1cccs1)Cc1cc2cc(C)ccc2[nH]c1=O (centres undefined)	-5	36*	91*	-3	-5	-6
CN=c1scc(-c2ccco2)n1/N=C/c1ccc(O)c(O)c1	-21	5	6	54*	100*	17
CCOC(=O)c1c(NC(=O)CN2C(=O)c3ccccc3C2=O)sc(Cc2ccc3c(c2)OCO3)c1C	-32	3	-2	-1	-3	2
